In the library only some 1% were active in any assay of this set; here they are far more common.
Neddylation inh: cullin neddylation inhibition | TR-FRET cullin neddylation, biochemical | inhibition, % at 25 µM | 360,000 compounds, 0.58% hits | AID 651699; in the data active = inhibition above about 36%
Target sequence (P61081 whole entry, looked up): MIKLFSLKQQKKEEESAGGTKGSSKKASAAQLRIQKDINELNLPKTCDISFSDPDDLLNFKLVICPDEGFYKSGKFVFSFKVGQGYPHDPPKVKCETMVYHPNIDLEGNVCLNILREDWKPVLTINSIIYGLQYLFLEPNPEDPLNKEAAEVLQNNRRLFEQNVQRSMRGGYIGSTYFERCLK
Target sequence (Q13564 whole entry, looked up): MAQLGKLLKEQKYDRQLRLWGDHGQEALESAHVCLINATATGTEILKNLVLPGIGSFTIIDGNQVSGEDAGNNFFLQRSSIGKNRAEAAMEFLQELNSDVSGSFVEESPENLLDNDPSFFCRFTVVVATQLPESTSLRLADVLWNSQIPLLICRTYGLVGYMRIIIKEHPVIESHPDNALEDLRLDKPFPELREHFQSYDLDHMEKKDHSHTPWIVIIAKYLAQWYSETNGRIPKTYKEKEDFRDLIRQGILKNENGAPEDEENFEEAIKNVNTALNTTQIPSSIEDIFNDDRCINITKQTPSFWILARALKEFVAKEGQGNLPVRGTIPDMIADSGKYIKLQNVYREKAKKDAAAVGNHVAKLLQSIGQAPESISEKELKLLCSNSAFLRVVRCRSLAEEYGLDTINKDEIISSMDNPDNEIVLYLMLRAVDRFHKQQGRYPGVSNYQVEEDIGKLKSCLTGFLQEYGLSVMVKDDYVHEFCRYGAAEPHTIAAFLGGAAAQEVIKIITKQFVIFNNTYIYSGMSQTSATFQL
Tn6 DDE FP: inhibitors of Tn6 peptide binding to human fibrin DD(E). Fibrin DD(E) TRITC-Tn6 fluorescence polarization displacement. inhibition, % at 8.3 µM. 370,000 compounds, 0.21% hits. AID 720509;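 active = inhibition above a per-campaign cutoff: mean of compounds within control limits plus 3 SD, cut at about 15% in these data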;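 note: 0% = median of all compound wells on the plate and 100% = blocking peptide control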
PKA-R2B act: PKA-R2B complex activation; P22694+P31323; PKA-R2B holoenzyme dissociation, Cy5-IP20 fluorescence polarization; R2B truncated from residue 108, S112A mutant; 0% DMSO only, 100% 113 µM cGMP; activation, % at 11.4 µM; AID 504700; 340,000 compounds, 0.079% hits;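 active = activation above a cutoff set at the mean over all compounds plus 3 SD, cut at about 18% in these data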;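 note: higher means more holoenzyme dissociation and a rise in polarization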
Tn7 DDE FP: DD(E)-Tn7 binding inhibition, primary FP screen. P02675. FP displacement of FITC-Tn7 peptide from fibrin DD(E); 0% = median of compound wells per plate. inhibition, % at 8.3 µM. 370,000 compounds, 0.13% hits. AID 720508;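 active = inhibition above the mean of compounds falling within the control limits plus 3 SD of them, cut at about 14% in these data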;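 note: 0% = plate median of compound wells and 100% = 10 µM Aha-Tn7 peptide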
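assay system = human clot-derived fibrin DD(E) complex | quantity = Fibrin-DD(E) at 2 µM final | timing = 10 min preincubation, 3 h with tracer, room temperature | signal = fluorescence polarization | measure = percent inhibition | benchmarks = high control wells with 10 µM unlabelled Aha-Tn7 peptide (full inhibition) | replicates = singlicate testing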
PKA-R1A act: activators of PKA-R1A complex | activation, % at 11.4 µM | P00514+P68181 | 340,000 compounds, 0.083% hits | PKA-R1A dissociation, Cy5-IP20 fluorescence polarization; scaled: DMSO 0%, 113 µM cGMP 100%;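 active = percent activation above the mean of all tested compounds plus 3 SD, cut at about 19% in these data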;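 note: higher means more PKAc released from R1A so a rise in polarization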
DDE Tn7 confirm: DD(E)-Tn7 binding inhibition, FP confirmation. inhibition, % at 8.3 µM. FP displacement of TRITC-Tn7 peptide from DD(E); 0% set at plate's compound-well median. shares compounds with Tn7 DDE FP. 460 compounds, 5% hits;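 active = inhibition above the campaign cutoff, the mean of compounds within control limits plus 3 SD, cut at about 14% in these data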;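 note: 100% = median FP of high control wells holding Aha-Tn7 inhibitor peptide; displacers lower polarization since freed probe rises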
Tn7 DDE ctr: counter-screen hit for Tn7 peptide-fibrin DD(E) binding disruption; shares compounds with Tn7 DDE FP; TRITC-Tn7 probe displacement, fluorescence polarization; inhibition, % at 8.3 µM; 460 compounds, 3% hits;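 active = inhibition above the cutoff, the mean of compounds lying between the control bounds plus 3 SD of those compounds, cut at about 17% in these data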;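 note: 0% = median of compound sample wells and 100% = excess unlabeled Aha-Tn7 peptide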
DDE Tn6 FP ctr: counter-screen for inhibitors of Tn6 peptide binding to fibrin DD(E) | TRITC-Tn6 fluorescence polarization displacement; 0% = median of compound wells, not DMSO | shares compounds with Tn6 DDE FP | AID 720621 | 680 compounds, 2% hits | inhibition, % at 8.3 µM;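 active = inhibition above the mean of test compounds lying between the control limits plus 3 SD of those, cut at about 14% in these data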;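 note: 0% = median of compound wells and 100% = wells with Aha-Tn7 blocking peptide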
Tn6 DDE conf: DD(E)-Tn6 binding inhibition, FP confirmation. shares compounds with Tn6 DDE FP. FP displacement of TRITC-Tn6 peptide from DD(E); 0% = per-plate median of test wells. inhibition, % at 8.3 µM. 680 compounds, 10% hits;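 active = inhibition above the mean of compounds lying within the control limits plus 3 SD, cut at about 16% in these data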;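 note: 100% = high control wells holding a competing inhibitor peptide at 10 µM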
Numbers without * were called inactive.

Results for COc1cc(NC(=O)c2ccc(-c3cccnc3)c3ccoc23)cc(OC)c1OC ?
Neddylation inh: 11.8; Tn6 DDE FP: -7.7; Tn7 DDE FP: 3.3

Results for CN(CC(=O)Nc1ccccc1C(=O)NC1CC1)Cc1ccc(N(C)C)cc1 ?
Neddylation inh: -10.3; Tn6 DDE FP: 39.8*; PKA-R2B act: 0.3; Tn7 DDE FP: 18.2*; PKA-R1A act: 4.6; DDE Tn7 confirm: -5.6; Tn7 DDE ctr: -9.9; DDE Tn6 FP ctr: -5.6; Tn6 DDE conf: -9.9

Results for COc1ccc(N(Cc2cc3cc(OC)ccc3[nH]c2=O)C(=O)c2cccnc2)cc1 ?
Neddylation inh: 26.5; Tn6 DDE FP: 20.9*; PKA-R2B act: 5.2; Tn7 DDE FP: 22.8*; PKA-R1A act: 9.7; DDE Tn7 confirm: -6.4; Tn7 DDE ctr: -11.2; DDE Tn6 FP ctr: -6.4; Tn6 DDE conf: -11.2

How did CCNc1nnc(-c2ccncc2)s1 do in these assays?
Tn6 DDE FP: 0.3; PKA-R2B act: 9.1; Tn7 DDE FP: -0.3; PKA-R1A act: -3.6

Results for COc1cccc2c1C(=O)c1c(O)c3c(c(O)c1C2=O)CC(O)(C(=O)CO)CC3OC1CC(N(C)C)C(O)C(C)O1 (stereo unspecified) ?
Neddylation inh: -33.6; Tn6 DDE FP: active; PKA-R2B act: -19.6; Tn7 DDE FP: 16.2*; PKA-R1A act: -2.3; DDE Tn7 confirm: -7.4; Tn7 DDE ctr: 93.2*; DDE Tn6 FP ctr: -7.4; Tn6 DDE conf: 93.2*

What do the screens show for `O=C(N[C@@H](Cc1cccnc1)C(=O)N1CCC[C@H]1C(=O)NC1CCCC1)C1CC1`?
Tn6 DDE FP: 7.4; Tn7 DDE FP: 5.2

Results for Cc1ccc(CN2CCC(C(=O)Nc3ccc(Oc4cccnc4)cc3)CC2)cc1 ?
Neddylation inh: 1.5; Tn6 DDE FP: 0.0; PKA-R2B act: -5.1; Tn7 DDE FP: 2.9; PKA-R1A act: 12.7

How did O=C(COC(=O)C(Cc1ccccc1)NC(=O)c1cccs1)NCc1ccccc1 (stereo unspecified) do in these assays?
Neddylation inh: -16.2; Tn6 DDE FP: 3.3; PKA-R2B act: -0.4; Tn7 DDE FP: 2.3; PKA-R1A act: -0.9

What do the screens show for `CCOc1ccc(CCN2C(=S)N([C@@H](Cc3ccc(O)cc3)CN3CCC[C@@H]3CN3C(=S)NC[C@@H]3CC(C)C)C[C@@H]2Cc2ccc(O)cc2)cc1`?
Neddylation inh: 2.2; Tn6 DDE FP: 15.6*; Tn7 DDE FP: 0.2; DDE Tn6 FP ctr: 0.1; Tn6 DDE conf: -6.3

Results for O=C1C=CC(=O)c2c(O)c(N3CCN(CCO)CC3)c(Cl)c(O)c21 ?
Neddylation inh: -10.6; Tn6 DDE FP: 39.8*; PKA-R2B act: -11.9; Tn7 DDE FP: -6.1; PKA-R1A act: -3.1; DDE Tn6 FP ctr: -4.2; Tn6 DDE conf: 9.5

Results for COc1cccc2c1C(=O)c1c(O)c3c(c(O)c1C2=O)C[C@@](O)(C(C)=O)C[C@@H]3O[C@H]1C[C@H](N)[C@H](O)[C@H](C)O1 ?
Neddylation inh: -123.9; Tn6 DDE FP: active; PKA-R2B act: 10.3; Tn7 DDE FP: 17.7*; PKA-R1A act: -11.1; DDE Tn7 confirm: -8.6; Tn7 DDE ctr: 93.2*; DDE Tn6 FP ctr: -8.6; Tn6 DDE conf: 93.2*

What do the screens show for `COC(=O)C(Cc1ccc(O)cc1)NS(=O)(=O)Cc1ccccc1` (stereo unspecified)?
Tn6 DDE FP: -0.2; Tn7 DDE FP: 1.5

How did CC(NC(=O)C1CC=CCC1C(=O)O)C1CC2CCC1C2 (stereo unspecified) do in these assays?
Neddylation inh: -4.3; Tn6 DDE FP: 1.4; PKA-R2B act: -0.2; Tn7 DDE FP: 1.9; PKA-R1A act: -15.5

How did Cc1ccnc(NS(=O)(=O)c2cccs2)c1 do in these assays?
Neddylation inh: 20.3; Tn6 DDE FP: 4.1; PKA-R2B act: -0.6; Tn7 DDE FP: -3.8; PKA-R1A act: 8.0

How did Nc1nc2c(ncn2[C@@H]2O[C@H](C(=O)NCC(c3ccccc3)c3ccccc3)[C@@H](O)[C@H]2O)c(=O)[nH]1 do in these assays?
Tn6 DDE FP: 2.9; Tn7 DDE FP: -5.8

What do the screens show for `COc1ccc(-n2c(COc3ccccc3)nnc2SCc2nc3ccccc3[nH]2)cc1`?
Tn6 DDE FP: 18.5*; Tn7 DDE FP: 5.4; DDE Tn6 FP ctr: -1.7; Tn6 DDE conf: -9.2

Results for CNc1ccc(/C=C2\CSc3ccccc3C2=O)cc1[N+](=O)[O-] ?
Neddylation inh: -11.7; Tn6 DDE FP: 19.4*; PKA-R2B act: -7.6; Tn7 DDE FP: -1.7; PKA-R1A act: 1.2; DDE Tn6 FP ctr: 4.1; Tn6 DDE conf: 4.7

How did Cc1nc2ccc(NC(=O)c3ccc(F)cc3F)cc2c(=O)[nH]1 do in these assays?
Tn6 DDE FP: -4.0; Tn7 DDE FP: -3.5

How did O=C(NCCC1=CCCCC1)c1ccc(-n2cncn2)c([N+](=O)[O-])c1 do in these assays?
Neddylation inh: -12.8; Tn6 DDE FP: 161.9*; PKA-R2B act: -3.7; Tn7 DDE FP: 24.1*; PKA-R1A act: -12.4; DDE Tn7 confirm: 2.4; Tn7 DDE ctr: 4.6; DDE Tn6 FP ctr: 2.4; Tn6 DDE conf: 4.6

Results for CCN(CC)c1cccc(OCC(=O)N(C)CCC#N)c1 ?
Neddylation inh: 12.4; Tn6 DDE FP: 88.3*; PKA-R2B act: -11.6; Tn7 DDE FP: 6.3; PKA-R1A act: 2.2; DDE Tn6 FP ctr: 8.7; Tn6 DDE conf: 10.5

Results for Cc1c(C(=O)Nc2ccc(OC(F)(F)F)cc2)sc2nc3n(c(=O)c12)CCC3 ?
Neddylation inh: -40.9; Tn6 DDE FP: 5.4; PKA-R2B act: 11.9; Tn7 DDE FP: 3.8; PKA-R1A act: -4.0

Results for CCCCc1nnc(SCC(=O)Nc2nccs2)n1C ?
Neddylation inh: -3.3; Tn6 DDE FP: -2.3; PKA-R2B act: -1.0; Tn7 DDE FP: -4.3; PKA-R1A act: -4.6

What do the screens show for `CCn1c(SCC(=O)NNC(=O)c2ccc(C)cc2)nnc1-c1ccncc1`?
Neddylation inh: -11.7; Tn6 DDE FP: 3.4; PKA-R2B act: -0.2; Tn7 DDE FP: -0.8; PKA-R1A act: -0.2
